Published values pooled from the literature.
Lines come from different studies, so protocols differ. In brackets after ≈: the same amount, converted by molar mass.

For `CC[C@H](C)[C@H](NC(=O)[C@H](CO)NC(=O)[C@H](CCCNC(=N)N)NC(C)=O)C(=O)N[C@H]1CSSC[C@@H](C(=O)N[C@H](C(N)=O)[C@@H](C)O)NC(=O)[C@H](CCCNC(=N)N)NC(=O)[C@H](Cc2c[nH]cn2)NC(=O)[C@H](Cc2cccc3ccccc23)NC(=O)CNC(=O)[C@H](Cc2c[nH]c3ccccc23)NC(=O)[C@H](CC(=O)O)NC(=O)[C@H](CCC(N)=O)NC(=O)[C@H](Cc2c[nH]c3ccccc23)NC(=O)[C@H](C(C)C)NC1=O`, the solubility was 390 µg/mL (≈ 197 µM) (PBS; pH 7.4).
The kinetic solubility of `CCCc1ccc(-c2ccc([C@@H](CO)C(=O)N[C@H](C)c3ccccc3)cc2)cc1` is reported as < 1 µM (PBS; pH 7.4).
The solubility of `Clc1ccc(CSc2nnc(-c3ccccn3)n2Cc2ccco2)cc1Cl` is reported as 0.14 µg/mL (≈ 0.335 µM) (aqueous buffer; pH 7.4).
With `OC(c1ccc(F)cc1)C(F)(F)CCN1CCC(O)(c2ccc(Cl)cc2)CC1` (racemic) the kinetic solubility was 3.4 µM (PBS; 2 h; pH 7.4; 25 °C).
`O=C1C=C(N(Cc2ccc(Cl)nc2)CC(F)F)CO1` has a solubility of 3200 µg/mL (≈ 11100 µM) (water; pH 4).
With `CC[C@H](C)[C@H](NC(=O)[C@H](CO)NC(=O)[C@H](CCCNC(=N)N)NC(C)=O)C(=O)N[C@H]1CSSC[C@@H](C(=O)N[C@H](C(N)=O)[C@@H](C)O)NC(=O)[C@H](CCCNC(=N)N)NC(=O)[C@H](Cc2c[nH]cn2)NC(=O)[C@H](C)NC(=O)CNC(=O)[C@H](Cc2c[nH]c3ccccc23)NC(=O)[C@H](CC(=O)O)NC(=O)[C@H](CCC(N)=O)NC(=O)[C@H](Cc2cccc3ccccc23)NC(=O)[C@H](C(C)C)NC1=O` the solubility was 2110 µg/mL (≈ 1130 µM) (PBS; pH 7.4).
The kinetic solubility of `C#Cc1ccc2c(c1)C(c1ccccn1)=NCc1c(-c3cnco3)ncn1-2` is reported as 517 µg/mL (water; 90 min; 37 °C).
The thermodynamic solubility of `Nc1ncc(-c2nc(N3CCOCC3)nc(N3CCOCC3)n2)c(C(F)F)n1` is reported as 7.6 µM (shake flask; FaSSIF; 24 h).
With `CC(=O)N[C@@H](CC(N)=O)C(=O)N[C@@H](CC(N)=O)C(=O)N[C@@H](CC(C)C)C(=O)N[C@H]1CSSC[C@@H](C(=O)N[C@H](C(N)=O)[C@@H](C)O)NC(=O)[C@H](CCCNC(=N)N)NC(=O)[C@H](Cc2c[nH]cn2)NC(=O)[C@H](Cc2cccc3ccccc23)NC(=O)CNC(=O)[C@H](Cc2c[nH]c3ccccc23)NC(=O)[C@H](CC(=O)O)NC(=O)[C@H](CCC(N)=O)NC(=O)[C@H](Cc2c[nH]c3ccccc23)NC(=O)[C@H](C(C)C)NC1=O` the solubility was 270 µg/mL (≈ 137 µM) (PBS; pH 7.4).
`CC(C)CCC[C@@H](C)[C@H]1CC[C@H]2[C@@H]3CC=C4C[C@@H](OCCCNC(=O)CCC(=O)NCCCC[C@H](NC(=O)[C@H]5CCCN5C(=O)[C@H](CCC(=O)O)NC(=O)[C@H](C)NC(=O)[C@@H](NC(=O)C[C@H](O)[C@H](CC(C)C)NC(=O)[C@H](CC(N)=O)NC(=O)[C@@H](NC(=O)[C@@H](N)CCC(=O)O)C(C)C)C(C)C)C(N)=O)CC[C@]4(C)[C@H]3CC[C@]12C` has a thermodynamic solubility of > 3000 µg/mL (aqueous buffer; pH 6.5).
